# Assay outcomes from PubChem BioAssay.
# RGS4 act: RGS4 potentiators or activators, primary screen, cell-based, HEK293 M3R inducible RGS4, calcium flux; carbachol calcium flux Fluo4; active compounds read low; B-score at 10 µM; hit rate 0.92% among 310,000; AID 463111, 2010;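 active means B-score of the integrated calcium signal more than 4 SD below the library mean, with starting fluorescence not abnormally high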;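 further: negative B-score means reduced calcium response which marks RGS4 activation or potentiation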
#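 Assay system: Inducible-RGS4 HEK293 cells carrying M3 receptor | Schedule: Compound preincubation 20 min at room temperature before agonist | Signal: Kinetic calcium fluorescence imaging with Fluo4-AM dye, 2 µM | Read-out basis: B score from integrated fluorescence ratio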
# MrgX1 allo act: positive allosteric modulators of MrgX1, primary screen, HEK293 cells, Fluo-4 calcium flux | Mas-related G-protein coupled receptor member X1 (Homo sapiens), Q96LB2 | FDSS; active compounds read high | B-score at 10 µM | hit rate 0.63% among 310,000;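 active means plate-corrected calcium response at least 3 library SD above typical, normal starting fluorescence, not activating the receptor alone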;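 further: compound read alongside a low EC10 to EC30 dose of BAM8-22 agonist; peak minus trough fluorescence over baseline measured at the second addition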
# Target sequence (Q96LB2 whole entry, looked up): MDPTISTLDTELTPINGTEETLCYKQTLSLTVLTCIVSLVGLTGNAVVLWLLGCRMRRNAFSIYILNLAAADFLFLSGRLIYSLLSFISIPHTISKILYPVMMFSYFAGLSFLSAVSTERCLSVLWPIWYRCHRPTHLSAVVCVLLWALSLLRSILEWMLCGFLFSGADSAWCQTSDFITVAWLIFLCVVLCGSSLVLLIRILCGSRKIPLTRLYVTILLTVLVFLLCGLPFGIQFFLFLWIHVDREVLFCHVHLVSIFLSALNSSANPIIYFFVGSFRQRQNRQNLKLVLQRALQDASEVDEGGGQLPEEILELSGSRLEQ
# MrgX1 antagonist: antagonists of human MrgX1 receptor, primary screen, HEK293 cells, Fluo-4 calcium flux; BAM8-22 antagonism; active compounds read low; B-score at 10 µM; hit rate 1.3% among 310,000;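 active means calcium-response B-score plate-corrected more than 3 library SD below zero, starting fluorescence within 5 deviations, no agonist response on first addition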;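 further: peak minus trough fluorescence over baseline after final BAM8-22 challenge near maximal dose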
# RGS4 inh: RGS4 inhibitors, primary screen, cell-based, HEK293 M3R inducible RGS4, calcium flux; hit rate 0.45% among 310,000; B-score at 10 µM; Fluo-4 calcium flux; active compounds read high; triggered by carbachol at its EC20;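 active means B-score, a plate-corrected calcium signal, over three deviations above library mean, with baseline fluorescence within five deviations of library mean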;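 further: RGS4 expression induced by doxycycline in cells with stable M3 receptor; B-score is computed from the integrated fluorescence ratio over baseline after carbachol; higher B-score means a larger calcium signal and so more RGS4 inhibition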
# Target sequence (P49798 whole entry, looked up): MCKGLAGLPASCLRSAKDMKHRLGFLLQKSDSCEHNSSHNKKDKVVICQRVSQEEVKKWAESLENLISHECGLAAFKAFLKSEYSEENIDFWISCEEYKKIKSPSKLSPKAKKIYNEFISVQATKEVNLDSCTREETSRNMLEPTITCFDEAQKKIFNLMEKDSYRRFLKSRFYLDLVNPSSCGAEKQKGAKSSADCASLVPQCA
# MrgX1 ag: agonists of human MrgX1 receptor, primary screen, HEK293 cells, Fluo-4 calcium flux. Fluo-4 calcium fluorescence, agonist mode; active compounds read high. Mas-related G-protein coupled receptor member X1 (Homo sapiens), Q96LB2. hit rate 0.44% among 310,000. B-score at 10 µM;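 active means calcium response B-score plate-corrected fluorescence ratio at least 3 library SD, with starting fluorescence B-score inside 5 SD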
#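 System – MrgX1-expressing HEK293 cells · Incubation – cells plated overnight, dye loaded 0.5 h 37 °C, 0.5 h room temperature · Technique – kinetic Fluo-4 NW fluorescence of intracellular calcium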
# Numbers stand for hits; . = inactive; / = no result given. Only some compounds are listed: those with a hit (about 3.5% of all), similar ones and a draw of the others.
SMILES,RGS4 act,MrgX1 allo act,MrgX1 antagonist,RGS4 inh,MrgX1 ag
O=C(COC(=O)c1ccccc1NS(=O)(=O)c1cc([N+](=O)[O-])ccc1Cl)c1ccccc1,.,.,.,.,32
NS(=O)(=O)c1ccc(CCNCC(=O)NCc2ccccc2Cl)cc1,.,.,.,.,.
Cc1c(C(=O)C(=O)NCc2ccco2)c2ccccc2n1C,.,.,.,.,.
COc1ccc(C(=O)COC(=O)c2cc(=O)[nH]c3ccccc23)c(OC)c1,.,.,.,.,.
Oc1cc2c(c(Cl)c1O)CCNCC2c1ccccc1 (configuration not stated),.,.,.,.,.
Cc1nnc(SCC(=O)NC(=O)NC(C)C)s1,.,.,.,.,.
CCOC(=O)c1sc(NC(=O)CSc2nnnn2-c2ccccc2)nc1C,.,.,.,.,.
Cn1c(=O)n(CCOc2ccc(Cl)cc2Cl)c2ccccc21,.,.,.,.,.
O=C(CCCN1C(=O)/C(=C/c2cccs2)SC1=S)Nc1cccnc1,.,.,-5.6,.,.
Cc1oc(-c2ccc(Cl)cc2)nc1CS(=O)CC(=O)NCc1ccc2c(c1)OCO2 (configuration not stated),.,.,-4.9,.,.
Cc1ccc(S(=O)(=O)Nc2c(Cl)c(Cl)c(O)c3ccccc23)cc1,.,.,.,5.55,.
N/C(=N\OC(=O)COc1ccc(Br)cc1)c1ccncc1,.,.,-6,.,.
O=C1CSC(=Nc2ccccc2[N+](=O)[O-])N1,.,.,-4.6,.,.
COc1ccccc1/C=C/CN1CCCC(CCC(=O)NCc2ccc(F)c(F)c2)C1 (configuration not stated),.,.,.,.,.
NNC(=O)Nc1cccc(C(F)(F)F)c1,.,12,.,.,.
COCCn1c(Cc2ccccc2)nnc1SCC(=O)N1CCCCC1C (configuration not stated),.,.,-8.19,.,.
Nc1ncc(Br)cc1S(=O)(=O)NCCc1ccccc1,.,.,.,.,.
O=C(CCNc1ccc(F)c(Cl)c1)c1ccco1,.,.,.,.,.
Cc1ccc(C(=O)Nc2ccc3c(c2)nc(CCNC(=O)c2ccco2)n3C)cc1,.,.,.,.,.
CCOc1cc(/C=C2\N=C(SCC)SC2=O)cc([N+](=O)[O-])c1OC(C)=O,.,.,.,.,.
Cc1ccc(NC(=O)C(C)c2ccc([N+](=O)[O-])cc2)cc1Cl (configuration not stated),.,.,.,.,.
COc1ccccc1N/C=C/c1onc(C)c1[N+](=O)[O-],.,.,-6.45,.,.
Cc1cc(NC(=O)Cc2ccccc2)ccc1NC(=O)c1cccs1,.,.,.,.,.
CCOc1ccc(C2C=C(c3ccccc3)Nc3ncnn32)cc1 (configuration not stated),.,11.2,.,.,.
Nn1cnnc1N/N=C/c1cc(Br)cc(Br)c1O,.,.,.,.,.
SMILES,RGS4 act,MrgX1 allo act,MrgX1 antagonist,RGS4 inh,MrgX1 ag
COc1ccc(-c2n(CC(=O)OC3CC(C)CCC3C(C)C)c3ccccc3[n+]2C)cc1 (configuration not stated),-7.3,/,/,.,/
CC(=O)C1C(c2ccc([N+](=O)[O-])cc2)c2c(noc2C)CC1(C)O (configuration not stated),-8.5,.,.,.,.
CC(Oc1cccc2cccnc12)C(=O)N/N=C/c1ccccc1 (configuration not stated),.,.,.,.,.
COc1nc(Nc2cccc(F)c2)nc(OC)n1,.,.,.,.,.
Nc1nc(Cl)cc(Nc2ccccc2Cl)n1,.,.,.,.,.
CN=c1scc(-c2cccs2)n1/N=C/c1ccccc1O,.,7.4,.,.,.
CN1CCN(CC#CCC(O)(c2ccccc2)C2CCCC2)CC1 (configuration not stated),-7.5,.,.,.,.
COc1ccc(/C=N/NC(=O)C(=O)N2CCN(c3ccccc3OC)CC2)cc1,.,.,-4.78,.,.
CCOc1cc(/C=C2\N=C(SC(C)C(N)=O)N(c3ccc(OC(F)F)cc3)C2=O)ccc1O (configuration not stated),.,11,.,.,.
CCOc1ccc(C2(C)CC(=O)N(C)C2=O)cc1 (configuration not stated),.,.,.,.,.
CC(=O)c1c(C)[nH]c(C(=O)OCC(=O)c2c(N)n(C)c(=O)n(C)c2=O)c1C,.,.,.,.,.
COc1cc(/C=C2/SC(=S)N(c3c(C)n(C)n(-c4ccccc4)c3=O)C2=O)ccc1O,.,.,.,.,36
COCCn1c(=NC(=O)/C=C/c2ccccc2)sc2cc(NC(C)=O)ccc21,.,.,-4.9,.,.
O=C1/C(=C\c2ccc(O)cc2)SC(=S)N1/N=C/c1ccc(O)cc1,.,.,.,.,39.1
CC(C)CN(C(=O)Cn1nnc(-c2ccc(F)cc2)n1)C1CCS(=O)(=O)C1 (configuration not stated),.,.,.,.,.
O=C(CCn1c(=S)oc2ccccc21)Nc1cccc(O)c1,.,.,.,.,.
O=C(Nc1ccccc1Cc1ccccc1)c1oc2ccccc2c1COc1ccccc1,.,.,-5.48,.,.
COc1ccc(/C=C2/SC(=O)N(NS(=O)(=O)c3ccccc3)C2=S)cc1OC,.,.,.,.,27
COC1=C(Nc2ccc(O)cc2)C(=O)c2ccccc2C1=O,.,.,.,.,.
Cc1c(N2C(=O)/C(=C\c3ccc(N(C)C)cc3)N(C)C2=S)c(=O)n(-c2ccccc2)n1C,/,.,-4.5,/,.
O=[N+]([O-])c1cc([N+](=O)[O-])c(Oc2ccccc2F)cc1NN1CCCCC1,-7,.,.,.,.
CC(=O)Nc1ccc(Br)c2ccccc12,.,.,.,.,.
COC(=O)c1cc2nc(-c3ccccc3)cc(C)n2n1,.,.,.,.,.
S=C(NCCc1ccccc1)NN=C1CCCCCC1,.,7.4,.,.,.
O=S(=O)(c1ccccc1)N1N=C(c2ccc(O)cc2)CC1c1ccco1 (configuration not stated),.,.,.,.,.
